Results from ChEMBL document CHEMBL1629696, “Identification of a novel transposon (Tn6072) and a truncated staphylococcal cassette chromosome mec element in methicillin-resistant Staphylococcus aureus ST239” (2010).

Experiments:
Type in all cases: functional
Staphylococcus aureus [1] = assay: Antimicrobial activity against methicillin-resistant Staphylococcus aureus 16674 by broth dilution method
Summary of the method: (§1)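 Oxacillin MIC by broth dilution per CLSI guidelines, on clinical MRSA isolates collected March 2004–June 2005 at a county hospital in Braşov, Romania. Bacterial suspensions were incubated 24 h at 37°C and growth was read as OD600. S. aureus MRSA252 and MSSA476 served as positive and negative controls.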

Staphylococcus aureus [2] = assay: Antimicrobial activity against methicillin-resistant Staphylococcus aureus 16645 by broth dilution method; summary of the method: as §1
Staphylococcus aureus [3] = assay: Antimicrobial activity against methicillin-resistant Staphylococcus aureus 16646 by broth dilution method; summary of the method: as §1
Staphylococcus aureus [4] = assay: Antimicrobial activity against methicillin-resistant Staphylococcus aureus 85/2082 by broth dilution method
Staphylococcus aureus [5] = assay: Antimicrobial activity against methicillin-resistant Staphylococcus aureus 16692 by broth dilution method; summary of the method: as §1
Staphylococcus aureus [6] = assay: Antimicrobial activity against methicillin-resistant Staphylococcus aureus 16703 by broth dilution method; summary of the method: as §1
Staphylococcus aureus [7] = assay: Antimicrobial activity against methicillin-resistant Staphylococcus aureus 16684 by broth dilution method; summary of the method: as §1
Staphylococcus aureus [8] = assay: Antimicrobial activity against methicillin-resistant Staphylococcus aureus 16677 by broth dilution method; summary of the method: as §1
Staphylococcus aureus [9] = assay: Antimicrobial activity against methicillin-resistant Staphylococcus aureus 16699 by broth dilution method; summary of the method: as §1
Staphylococcus aureus [10] = assay: Antimicrobial activity against methicillin-resistant Staphylococcus aureus 16678 by broth dilution method; summary of the method: as §1
Staphylococcus aureus [11] = assay: Antimicrobial activity against methicillin-resistant Staphylococcus aureus 16683 by broth dilution method; summary of the method: as §1
Staphylococcus aureus [12] = assay: Antimicrobial activity against methicillin-resistant Staphylococcus aureus 16689 by broth dilution method; summary of the method: as §1
Staphylococcus aureus [13] = assay: Antimicrobial activity against methicillin-resistant Staphylococcus aureus 16700 by broth dilution method; summary of the method: as §1
Staphylococcus aureus [14] = assay: Antimicrobial activity against methicillin-resistant Staphylococcus aureus 16676 by broth dilution method; summary of the method: as §1
Staphylococcus aureus [15] = assay: Antimicrobial activity against methicillin-resistant Staphylococcus aureus 16686 by broth dilution method; summary of the method: as §1
Staphylococcus aureus [16] = assay: Antimicrobial activity against methicillin-resistant Staphylococcus aureus 16688 by broth dilution method; summary of the method: as §1
Staphylococcus aureus [17] = assay: Antimicrobial activity against methicillin-resistant Staphylococcus aureus 16653 by broth dilution method; summary of the method: as §1
Staphylococcus aureus [18] = assay: Antimicrobial activity against methicillin-resistant Staphylococcus aureus 16651 by broth dilution method; summary of the method: as §1
Staphylococcus aureus [19] = assay: Antimicrobial activity against methicillin-resistant Staphylococcus aureus 16666 by broth dilution method; summary of the method: as §1
Staphylococcus aureus [20] = assay: Antimicrobial activity against methicillin-resistant Staphylococcus aureus 16658 by broth dilution method; summary of the method: as §1
Staphylococcus aureus [21] = assay: Antimicrobial activity against methicillin-resistant Staphylococcus aureus 16687 by broth dilution method; summary of the method: as §1
Staphylococcus aureus [22] = assay: Antimicrobial activity against methicillin-resistant Staphylococcus aureus 16670 by broth dilution method; summary of the method: as §1
Staphylococcus aureus [23] = assay: Antimicrobial activity against methicillin-resistant Staphylococcus aureus 16680 by broth dilution method; summary of the method: as §1
Staphylococcus aureus [24] = assay: Antimicrobial activity against methicillin-resistant Staphylococcus aureus 16696 by broth dilution method; summary of the method: as §1
Staphylococcus aureus [25] = assay: Antimicrobial activity against methicillin-resistant Staphylococcus aureus 16672 by broth dilution method; summary of the method: as §1
Staphylococcus aureus [26] = assay: Antimicrobial activity against methicillin-resistant Staphylococcus aureus HDG2 by broth dilution method
Staphylococcus aureus [27] = assay: Antimicrobial activity against methicillin-resistant Staphylococcus aureus 16656 by broth dilution method; summary of the method: as §1
Staphylococcus aureus [28] = assay: Antimicrobial activity against methicillin-resistant Staphylococcus aureus 16708 by broth dilution method; summary of the method: as §1
Staphylococcus aureus [29] = assay: Antimicrobial activity against methicillin-resistant Staphylococcus aureus 16698 by broth dilution method; summary of the method: as §1
Staphylococcus aureus [30] = assay: Antimicrobial activity against methicillin-resistant Staphylococcus aureus 16704 by broth dilution method; summary of the method: as §1
Staphylococcus aureus [31] = assay: Antimicrobial activity against methicillin-resistant Staphylococcus aureus 16691 by broth dilution method; summary of the method: as §1
Staphylococcus aureus [32] = assay: Antimicrobial activity against methicillin-resistant Staphylococcus aureus 16702 by broth dilution method; summary of the method: as §1
Staphylococcus aureus [33] = assay: Antimicrobial activity against methicillin-resistant Staphylococcus aureus 16679 by broth dilution method; summary of the method: as §1
Staphylococcus aureus [34] = assay: Antimicrobial activity against methicillin-resistant Staphylococcus aureus 16652 by broth dilution method; summary of the method: as §1
Staphylococcus aureus [35] = assay: Antimicrobial activity against methicillin-resistant Staphylococcus aureus 16695 by broth dilution method; summary of the method: as §1
Staphylococcus aureus [36] = assay: Antimicrobial activity against methicillin-resistant Staphylococcus aureus 16671 by broth dilution method; summary of the method: as §1

Measured: MIC

Cc1onc(-c2ccccc2)c1C(=O)N[C@@H]1C(=O)N2[C@@H]1SC(C)(C)[C@@H]2C(=O)O [OXACILLIN]
> 512 µg/mL: Staphylococcus aureus [2]
64 µg/mL: Staphylococcus aureus [26]
256 µg/mL: Staphylococcus aureus [1] | Staphylococcus aureus [5] | Staphylococcus aureus [6] | Staphylococcus aureus [7] | Staphylococcus aureus [8] | Staphylococcus aureus [9] | Staphylococcus aureus [10] | Staphylococcus aureus [11] | Staphylococcus aureus [19] | Staphylococcus aureus [20] | Staphylococcus aureus [28] | Staphylococcus aureus [31]
16 µg/mL: Staphylococcus aureus [4]
8 µg/mL: Staphylococcus aureus [25]
512 µg/mL: all other assays above
